Experiment [1] deals with Mycobacterium avium. In words: In vitro cytotoxicity against Mycobacterium avium (CIP 103317) was determined. It is filed as functional.
Another experiment concerns Mycobacterium gordonae. In words: In vitro cytotoxicity against Mycobacterium gordonae (CIP 6427) was determined. The class given is functional. Put shortly:
(§1)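 Broth microdilution in Middlebrook 7H9. Stocks were made in DMSO and filter-sterilized (0.2 μm), then serially diluted 2-fold in water. Tubes were incubated at 37°C for 10-15 days, with a drug-free control tube in each experiment. MIC (μg/mL) is the lowest concentration giving no visible turbidity.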

The test system of experiment [2] is Mycolicibacterium smegmatis. In words: In vitro cytotoxicity against Mycobacterium smegmatis CIP (103599) was determined. It is filed as functional. Put shortly: as §1
The subject of experiment [3] is Mycobacterium tuberculosis. In words: In vitro minimum inhibitory concentration against Mycobacterium tuberculosis CIP 103471 was determined. The class given is functional. The gist of the method:
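Broth microdilution in Middlebrook 7H9 with 10% ADC. DMSO stocks were filter-sterilised (0.2 μm nylon), then serially diluted 2-fold in water. Tubes were incubated at 37°C for 10-15 days alongside a drug-free control. MIC was the lowest concentration with no visible turbidity.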

The subject of a further experiment is Mycobacterium marinum. In words: In vitro cytotoxicity against Mycobacterium marinum (CIP 6423) was determined. The class given is functional. The gist of the method: as §1
The test system of the next experiment is Vero. In words: Minimal toxic dose that induced a reduction of 50% of cell growth in Vero cell line […]. The class given is functional, Chlorocebus sabaeus. The gist of the method:
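VERO monolayers in Dulbecco's modified MEM with 2% fetal calf serum were seeded at 9'10⁴ cells per well in six-well plates. Compounds, dissolved in DMSO at 10 mg/mL initially, were added after 24 h. Five days later, cells were trypsinised and counted in a Neubauer chamber. MTD50 was the concentration giving 50% growth reduction versus control.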

Experiment [4] deals with Mycobacterium avium. In words: In vitro cytotoxicity against Mycobacterium avium (CIP 103317) was determined.

In brackets after ≈: the same amount, converted by molar mass.

For `CN[C@@H]1[C@H](O[C@H]2[C@H](O[C@H]3[C@H](O)[C@@H](O)[C@H](N=C(N)N)[C@@H](O)[C@@H]3N=C(N)N)O[C@@H](C)[C@]2(O)C=O)O[C@@H](CO)[C@H](O)[C@H]1O` [STREPTOMYCIN], the MIC came out at 4 µg/mL (≈ 6.88 µM) with Mycobacterium avium [1]; 16 µg/mL (≈ 27.5 µM) against Mycobacterium gordonae; 8 µg/mL (≈ 13.8 µM) in experiment [2]; 0.5 µg/mL (≈ 0.86 µM) in experiment [3]; 32 µg/mL (≈ 55 µM) in the experiment with Mycobacterium marinum. This compound also came in with an MTD50 with Vero of more than 64 µg/mL.
In the case of `c1ccc(-c2ccc(CNc3ccc(CN4CCSCC4)cc3)cc2)cc1`, the MIC is 8 µg/mL (≈ 21.4 µM) with Mycobacterium gordonae; more than 16 µg/mL in experiment [2]; 0.5 µg/mL (≈ 1.33 µM) in experiment [3]; 8 µg/mL (≈ 21.4 µM) with Mycobacterium marinum; 4 µg/mL (≈ 10.7 µM) against Mycobacterium avium [4]. Besides, the MTD50 with Vero was 8 µg/mL.
As to `O=C(Nc1ccc(CN2CCSCC2)cc1)c1ccc(-c2ccccc2)cc1`, the MIC (with Mycobacterium avium [1]; against Mycobacterium gordonae; in experiment [2]; in experiment [3]; in the experiment on Mycobacterium marinum) was more than 16 µg/mL in each case. This compound gave an MTD50 in the experiment on Vero of 16 µg/mL.
Turning to `C[N+](C)(Cc1ccc(-c2ccccc2)cc1)c1ccc(CN2CCSCC2)cc1.[I-]`, the MIC in the experiment on Mycobacterium avium [1] is 16 µg/mL; in the experiment on Mycobacterium gordonae, 8 µg/mL; in experiment [2] it was more than 16 µg/mL; in experiment [3], 8 µg/mL; against Mycobacterium marinum, 16 µg/mL. In addition, the MTD50 in the experiment with Vero stood at 16 µg/mL.
With `NNC(=O)c1ccncc1` [ISONIAZID], the MIC with Mycobacterium avium [1] amounted to 32 µg/mL (≈ 233 µM); against Mycobacterium gordonae it was 32 µg/mL (≈ 233 µM); in experiment [2] it was 64 µg/mL (≈ 467 µM); in experiment [3] it was 0.25 µg/mL (≈ 1.82 µM); against Mycobacterium marinum, 16 µg/mL (≈ 117 µM). This compound also displayed an MTD50 in the experiment on Vero of 32 µg/mL.
Regarding `CN(Cc1ccc(-c2ccccc2)cc1)c1ccc(CN2CCSCC2)cc1`, the MIC against Mycobacterium avium [1] was 4 µg/mL (≈ 10.3 µM); against Mycobacterium gordonae, more than 16 µg/mL; in experiment [2], more than 16 µg/mL; in experiment [3], 0.5 µg/mL (≈ 1.29 µM); in the experiment with Mycobacterium marinum, 8 µg/mL (≈ 20.6 µM). In the experiment with Vero, the MTD50 amounted to 8 µg/mL.

For the origin of these results see ChEMBL document CHEMBL1130838, “N-[4-(1,1'-biphenyl)methyl]-4-(4-thiomorpholinylmethyl) benzenamines as non-oxazolidinone analogues of antimycobacterial U-100480” (1998).
